NR2E3 ag-1: NR2E3 agonists in two-hybrid cells, primary screen, cell-based, luminescence, CHO-S, Gal4-NCOR/VP16-NR2E3. Photoreceptor-specific nuclear receptor (Homo sapiens), Q9Y5X4. luciferase. inhibition of corepressor binding, % at 3.98 µM. actives 0.35% (n = 360,000);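 active = inhibition above the mean of all tested compounds plus 3 SD, cut at about 70% in these data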;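 also: 0% = DMSO with NR2E3 transfected cells and 100% = cells lacking NR2E3 construct; higher means lower luciferase signal from less NR2E3 corepressor binding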
NR2E3 ag-2: inhibitors of NR2E3-RetCOR corepressor binding, primary screen, NR2E3 agonist project, biochemical, TR-FRET, GST-NR2E3, biotin-RetCOR. 1536-well. actives 0.12% (n = 320,000). inhibition of corepressor binding, % at 4.78 µM;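 active = percent inhibition above the cutoff of mean plus 3 SD of all tested compounds, set per screening campaign, cut at about 20% in these data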;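 also: 0% = DMSO wells and 100% = biotin wells as full block of FRET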
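Test system – NR2E3–RetCOR corepressor complex · Quantity – NR2E3 fusion 1.35 nM · Buffer or medium – Tris pH 7.5 · Incubation – Compound–protein incubation for 5 h at 4 °C · Technique – TR-FRET, Eu(K)-anti-GST donor, streptavidin-D2 acceptor, ex 340, em 617/671 nm · Evaluation – percent inhibition of 671/617 nm emission ratio versus biotin and DMSO controls · Plate – 1536-well format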
PP1 counter: PP1-alpha phosphatase inhibitors, primary screen, counter-screen for PP5 inhibitor project, biochemical, fluorescence, OMFP substrate, single point; Serine/threonine-protein phosphatase PP1-alpha catalytic subunit (Homo sapiens), P62136; purified PP1alpha; inhibition, % at 6.7 µM; actives 0.9% (n = 320,000); AID 2235, 2010;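 active = inhibition above the mean inhibition of all tested compounds plus 3 SD, computed separately for each screening campaign, cut at about 15% in these data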
PP5 inh: PP5 phosphatase inhibitors, primary screen, biochemical, fluorescence; Serine/threonine-protein phosphatase 5 (Homo sapiens), P53041; purified PP5c, OMFP substrate fluorescence; inhibition, % at 6.7 µM; actives 0.18% (n = 320,000); AID 1987, 2009;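 active = inhibition above the campaign's mean inhibition across all tested compounds plus 3 SD, cut at about 9.5% in these data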;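 also: 0% = DMSO only and 100% = 100 µM cantharidin control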
Target sequence (P53041 whole entry, looked up): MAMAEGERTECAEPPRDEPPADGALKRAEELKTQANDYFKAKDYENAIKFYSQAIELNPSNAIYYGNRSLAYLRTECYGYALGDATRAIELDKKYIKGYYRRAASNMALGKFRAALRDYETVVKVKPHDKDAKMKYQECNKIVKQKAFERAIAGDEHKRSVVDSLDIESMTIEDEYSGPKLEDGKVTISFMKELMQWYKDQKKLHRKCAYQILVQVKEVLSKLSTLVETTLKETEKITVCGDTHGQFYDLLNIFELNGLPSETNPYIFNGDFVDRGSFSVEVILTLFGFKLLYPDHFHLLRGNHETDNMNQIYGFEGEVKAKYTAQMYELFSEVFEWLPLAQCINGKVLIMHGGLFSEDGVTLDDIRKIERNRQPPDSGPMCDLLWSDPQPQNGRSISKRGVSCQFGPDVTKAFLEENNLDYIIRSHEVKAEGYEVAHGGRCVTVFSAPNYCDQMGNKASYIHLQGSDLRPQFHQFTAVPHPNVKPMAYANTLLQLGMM
NR2E3 ag confirm: NR2E3 agonist confirmation in cells, cell-based, luminescence, CHO-S two-hybrid | shares compounds with NR2E3 ag-1 | CHO-S mammalian two-hybrid NR2E3-NCOR, luciferase luminescence | inhibition, % at 3.98 µM | AID 624378, 2012 | actives 51% (n = 2,300);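 active = average inhibition above a cutoff equal to the mean inhibition of all tested compounds plus one SD, cut at about 70% in these data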;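 also: 0% = DMSO in NR2E3 cells and 100% = DMSO in cells lacking NR2E3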
VP16 counter: GAL4-VP16 reporter modulators, confirmation, counter-screen for NR2E3 agonist project, cell-based, luminescence, CHO-S, high throughput | shares compounds with NR2E3 ag-1 | CHO-S GAL4-VP16 luciferase reporter | inhibition, % at 3.98 µM | actives 29% (n = 2,300) | AID 624379, 2012;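 active = mean inhibition above a cutoff equal to the average over all tested compounds plus one standard deviation, cut at about 70% in these data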;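 also: luciferase from a UAS reporter driven by GAL4-VP16 transactivation; 0% = DMSO with VP16-transfected cells and 100% = DMSO with cells lacking VP16; higher means less reporter light so more repression of VP16 activity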
* hit, by the source's call; nt = no result given. Hits are enriched below; roughly 1.3% of the tested compounds scored in any of these assays.

SMILES	NR2E3 ag-1	NR2E3 ag-2	PP1 counter	PP5 inh	NR2E3 ag confirm	VP16 counter
CC(C)c1ccc(-c2nc3ccccc3s2)cc1	88*	3	-3	1	71*	58
Cc1nc(C)c(C(=O)NNS(=O)(=O)c2ccc3ccccc3c2)s1	48	-1	-3	0	82*	76*
Cc1ccccc1CN1CCN(C(=O)CC(C)C)CC1	11	3	1	3	nt	nt
CC1CC(C)CN(S(=O)(=O)c2ccc3oc(=O)ccc3c2)C1 (centres undefined)	-6	0	-5	1	nt	nt
O=C(Nc1cccc(C(F)(F)F)c1)N1CCC(c2nc(-c3ccc(F)cc3)no2)CC1	49	3	3	7	56	51
Cc1ccc(CNS(=O)(=O)c2ccc(-c3cnc(C4CC4)o3)cc2)cc1	70*	1	-1	4	55	35
CC(NC(=O)c1cc(S(=O)(=O)N2CCOCC2)cn1C)c1ccccc1 (centres undefined)	16	2	1	3	nt	nt
Cc1ccc(NS(=O)(=O)c2ccc(-c3cnc(C4CC4)o3)cc2)cc1	37	-4	0	4	nt	nt
CCOC(=O)c1c(NC(=O)C2C3C=CC(C3)C2C(=O)O)sc2c1CCC(CC)C2 (centres undefined)	15	-2	4	2	nt	nt
CCOC(=O)c1ccc(S(=O)(=O)NC2CCC(C)CC2)cc1 (centres undefined)	70	0	-1	0	51	51
CCC(C)c1ccc(C(C)NC(=S)NC2CCCCC2)cc1 (centres undefined)	85*	-1	-1	1	57	48
O=C(O)CCC1(CCC(=O)O)CCCC(CCC(=O)O)(CCC(=O)O)C1=O	-1	nt	nt	nt	nt	nt
COc1ccc(Cn2c(O)c(C=Nc3ccccc3C(=O)O)c3ccccc3c2=O)cc1	-19	-2	7	1	nt	nt
O=C(NCCCN1CCOCC1)c1cccc(S(=O)(=O)N2CCc3ccccc32)c1	-38	nt	nt	nt	nt	nt
CC1CC(C)C(=O)C(C(CC2CC(=O)NC(=O)C2)OC(=O)CC(=O)c2ccccc2)C1 (centres undefined)	90*	nt	nt	nt	99*	88*
COc1ccc(C)cc1NC(=O)c1ccccc1NS(=O)(=O)c1ccc(Cl)s1	101*	3	7	1	99*	90*
CCOC(=O)N1CCN(C(=O)c2ccc(S(=O)(=O)Nc3ccc(C)cc3)cc2)CC1	54	nt	nt	nt	81*	51
Cn1nc(C(F)(F)F)c(/C=N/OC(=O)c2ccccc2)c1SCc1ccccc1Cl	65	-5	0	3	71*	70
CCN(CC(=O)NCc1ccc(Cl)cc1)C(=O)c1ccc2cc(OC)ccc2c1	51	8	2	3	28	61
N#CC(C(=S)Nc1ccccc1)c1nc2ccccc2[nH]1 (centres undefined)	78*	3	-6	3	-12	-15
CCCSc1nsc(NC(=O)C(c2ccccc2)c2ccccc2)n1	24	-1	5	2	nt	nt
Cc1ccc(N2C(=O)c3ccc(C(=O)N4CCN(Cc5ccccc5)CC4)cc3C2=O)cc1	1	1	3	4	nt	nt
COc1ccc(CCC(=O)O)cc1OC	-22	1	-3	0	nt	nt
O=C(Nc1cccc(Cl)c1)c1cc(N=Nc2ccc([N+](=O)[O-])cc2Cl)ccc1O	71*	2	-5	-6	100*	92*
COc1ccc(CCNC(=O)c2cc3ccc(Cl)cc3nc2N)cc1	90*	nt	nt	nt	90*	77*
SMILES	NR2E3 ag-1	NR2E3 ag-2	PP1 counter	PP5 inh	NR2E3 ag confirm	VP16 counter
CCN(C(=O)COC(=O)CCc1ccccc1)c1ccccc1	-7	5	-2	4	nt	nt
Cc1cc(C)cc(-n2ncc3c2CCCC3NC(=O)CN2CCCCC2=O)c1 (centres undefined)	-9	0	2	1	nt	nt
COc1ccc(/C(C)=N/NC(=S)NCCc2ccccc2)c(O)c1	48	2	5	2	-18	-1
O=C(C1=C(O)C(=O)N(CCN2CCOCC2)C1c1cccc(O)c1)c1cc2ccccc2o1 (centres undefined)	-30	nt	nt	nt	nt	nt
O=C(c1ccc2nc(Cc3ccccc3F)oc2c1)N1CC[C@H](O)C1	-37	0	-1	2	nt	nt
CC1(C)C2CC=C(/C=N/NC(=S)Nc3cccnc3)C1C2 (centres undefined)	-11	6	-3	4	nt	nt
CCOc1ccc(C(=O)Nc2ccccc2N2CCN(C(=O)c3ccccc3)CC2)cc1[N+](=O)[O-]	8	0	4	7	nt	nt
Cc1ccc(NC(=O)COc2ccc(N(C)C(=O)C(C)(C)C)cc2)cc1S(=O)(=O)N1CCCCC1	63	nt	nt	nt	0	44
C=CCN(Cc1ccc(OC)c(OC)c1)C(=O)c1cc2cc(F)ccc2[nH]1	1	-2	5	1	nt	nt
Cc1cc(Cl)ccc1OC(C)C(=O)Nc1ccc(C(=O)Nc2ccccc2C(=O)O)cc1 (centres undefined)	53	4	12	10	10	32
O=C(NCc1cccnc1)c1ccc2sc([C@H]3C[C@H](O)[C@@H](CO)O3)nc2c1	13	nt	nt	nt	nt	nt
CCOC(=O)[C@]12CCC=C1N(Cc1ccco1)C(=O)[C@H](CC(=O)NCCC(C)C)C2	-2	nt	nt	nt	nt	nt
CC(C)(C)c1ccc(C(=O)NNC(=O)CNC(=O)c2cccs2)cc1	-24	nt	nt	nt	nt	nt
CCOc1ccc2nc(NC(=O)C3CCN(c4cnccn4)CC3)sc2c1	53	0	1	6	54	11
CCOc1ccc(S(=O)(=O)Nc2ccc(C(=O)N3CCCC3)cc2)cc1	17	5	-13	1	nt	nt
S=C(NN=C(c1ccccc1)c1ccccn1)N(Cc1ccccn1)Cc1ccccn1	92*	nt	nt	nt	100*	79*
COc1ccc2c(CC(=O)Nc3ncc(C)s3)coc2c1	62	7	3	0	96*	-67
CCNc1nc(NCC)nc(OCC(=O)O)n1	1	-1	-4	0	nt	nt
CC(OCC(O)CN1CCN(S(=O)(=O)c2ccc(Cl)cc2)CC1)c1ccc(Cl)cc1 (centres undefined)	51	nt	nt	nt	59	45
